ChEMBL document CHEMBL3352499, “One pot three components microwave assisted and conventional synthesis of new 3-(4-chloro-2-hydroxyphenyl)-2-(substituted) thiazolidin-4-one as antimicrobial agents” (Bioorg Med Chem Lett, 2014)
≈ marks a conversion by molar mass, not a printed value.

These molecules were tested on Aspergillus niger (assay: Fungicidal activity against Aspergillus niger NCIM-1196 after 48 to 72 hrs by two fold serial macrodilution technique). Details: not given.
Type: functional
Procedure, shortened: (§1)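 Serial subcultivation followed 72 h of exposure to compounds dissolved in saline containing 5% DMSO. MBC/MFC was the lowest concentration with no visible growth, taken as 99.5% killing of the original inoculum. Runs were in triplicate, with the mean reading used.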

| Structure (SMILES) | MFC [µg/mL] |
| --- | --- |
| O=C1CSC(c2ccc(O)cc2)N1c1ccc(Cl)cc1O (stereo unspecified) | 115 (≈ 357 µM) |
| Cc1ncsc1C1SCC(=O)N1c1ccc(Cl)cc1O (stereo unspecified) | 135 (≈ 413 µM) |
| N#Cc1ccc(C2SCC(=O)N2c2ccc(Cl)cc2O)cc1 (stereo unspecified) | 145 (≈ 438 µM) |

The molecules below were run on Aspergillus flavus (assay: Fungicidal activity against Aspergillus flavus NCIM-539 after 48 to 72 hrs by two fold serial macrodilution technique). Details: not given.
Type: functional
Procedure, shortened: as §1

| Structure (SMILES) | MFC [µg/mL] |
| --- | --- |
| O=C1CSC(c2ccc(O)cc2)N1c1ccc(Cl)cc1O (stereo unspecified) | 35 (≈ 109 µM) |
| Cc1ncsc1C1SCC(=O)N1c1ccc(Cl)cc1O (stereo unspecified) | 20 (≈ 61.2 µM) |
| N#Cc1ccc(C2SCC(=O)N2c2ccc(Cl)cc2O)cc1 (stereo unspecified) | 115 (≈ 348 µM) |

The molecules below were run on MCF7 (assay: Cytotoxicity against human MCF7 cells by SRB method). Details: not given.
Type: cell-based
Procedure, shortened: (§2)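 SRB colorimetric growth assay. IC50, in µM, was the concentration inhibiting cell growth by 50% relative to untreated control cells. Runs were in triplicate in three independent experiments, with means reported. The positive control was doxorubicin.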

| Structure (SMILES) | IC50 [µM] |
| --- | --- |
| O=C1CSC(c2ccc(O)cc2)N1c1ccc(Cl)cc1O (stereo unspecified) | 59.4 |
| Cc1ncsc1C1SCC(=O)N1c1ccc(Cl)cc1O (stereo unspecified) | 75.7 |
| N#Cc1ccc(C2SCC(=O)N2c2ccc(Cl)cc2O)cc1 (stereo unspecified) | 81.2 |

What follows are molecules tested on Aspergillus niger (assay: Antimicrobial activity against Aspergillus niger NCIM-1196 after 20 hrs by two fold serial macrodilution technique). Details: NCIM-1196, 20 h.
Type: functional

| MIC [µg/mL] | Structure (SMILES) |
| --- | --- |
| 55 (≈ 171 µM) | O=C1CSC(c2ccc(O)cc2)N1c1ccc(Cl)cc1O (stereo unspecified) |
| 80 (≈ 245 µM) | Cc1ncsc1C1SCC(=O)N1c1ccc(Cl)cc1O (stereo unspecified) |
| 100 (≈ 302 µM) | N#Cc1ccc(C2SCC(=O)N2c2ccc(Cl)cc2O)cc1 (stereo unspecified) |

What follows are molecules tested on HeLa (assay: Cytotoxicity against human HeLa cells by SRB method). Details: not given.
Type: cell-based
Procedure, shortened: as §2

| Structure (SMILES) | IC50 [µM] |
| --- | --- |
| O=C1CSC(c2ccc(O)cc2)N1c1ccc(Cl)cc1O (stereo unspecified) | 63.8 |
| Cc1ncsc1C1SCC(=O)N1c1ccc(Cl)cc1O (stereo unspecified) | 78.5 |
| N#Cc1ccc(C2SCC(=O)N2c2ccc(Cl)cc2O)cc1 (stereo unspecified) | 83.2 |

Each molecule was assayed on Aspergillus flavus (assay: Antimicrobial activity against Aspergillus flavus NCIM-539 after 20 hrs by two fold serial macrodilution technique). Details: NCIM-539, 20 h.
Type: functional

| MIC [µg/mL] | Structure (SMILES) |
| --- | --- |
| 20 (≈ 62.2 µM) | O=C1CSC(c2ccc(O)cc2)N1c1ccc(Cl)cc1O (stereo unspecified) |
| 3 (≈ 9.18 µM) | Cc1ncsc1C1SCC(=O)N1c1ccc(Cl)cc1O (stereo unspecified) |
| 60 (≈ 181 µM) | N#Cc1ccc(C2SCC(=O)N2c2ccc(Cl)cc2O)cc1 (stereo unspecified) |

What follows are molecules tested on Staphylococcus aureus (assay: Antimicrobial activity against Staphylococcus aureus NCIM-2901 after 20 hrs by two fold serial macrodilution technique). Details: NCIM-2901, 20 h.
Type: functional
Procedure, shortened: (§3)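 Serial macrodilution in 96-well microtiter plates. Compounds were dissolved in saline (0.8% NaCl) containing 5% DMSO, and strains were incubated with a range of concentrations for 20 h at 37 °C on a rotary shaker (160 rpm). MIC was the lowest concentration without growth. Runs were in triplicate, with the mean taken. The negative control was 5% DMSO.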

| MIC [µg/mL] | Structure (SMILES) |
| --- | --- |
| 6 (≈ 18.6 µM) | O=C1CSC(c2ccc(O)cc2)N1c1ccc(Cl)cc1O (stereo unspecified) |
| 15 (≈ 45.9 µM) | Cc1ncsc1C1SCC(=O)N1c1ccc(Cl)cc1O (stereo unspecified) |
| 35 (≈ 106 µM) | N#Cc1ccc(C2SCC(=O)N2c2ccc(Cl)cc2O)cc1 (stereo unspecified) |

These molecules were tested on Escherichia coli (assay: Antimicrobial activity against Escherichia coli NCIM-2256 after 20 hrs by two fold serial macrodilution technique). Details: NCIM-2256, 20 h.
Type: functional
Procedure, shortened: as §3

| MIC [µg/mL] | Structure (SMILES) |
| --- | --- |
| 20 (≈ 62.2 µM) | O=C1CSC(c2ccc(O)cc2)N1c1ccc(Cl)cc1O (stereo unspecified) |
| 15 (≈ 45.9 µM) | Cc1ncsc1C1SCC(=O)N1c1ccc(Cl)cc1O (stereo unspecified) |
| 90 (≈ 272 µM) | N#Cc1ccc(C2SCC(=O)N2c2ccc(Cl)cc2O)cc1 (stereo unspecified) |

These molecules were tested on Candida albicans (assay: Antimicrobial activity against Candida albicans NCIM-3471 after 20 hrs by two fold serial macrodilution technique). Details: NCIM-3471, 20 h.
Type: functional

| MIC [µg/mL] | Structure (SMILES) |
| --- | --- |
| 25 (≈ 77.7 µM) | O=C1CSC(c2ccc(O)cc2)N1c1ccc(Cl)cc1O (stereo unspecified) |
| 30 (≈ 91.8 µM) | Cc1ncsc1C1SCC(=O)N1c1ccc(Cl)cc1O (stereo unspecified) |
| 90 (≈ 272 µM) | N#Cc1ccc(C2SCC(=O)N2c2ccc(Cl)cc2O)cc1 (stereo unspecified) |

Each molecule was assayed on Bacillus subtilis (assay: Bactericidal activity against Bacillus subtilis NCIM-2063 after 72 hrs by two fold serial macrodilution technique). Details: NCIM-2063, 72 h.
Type: functional
Procedure, shortened: as §1

| Structure (SMILES) | MBC [µg/mL] |
| --- | --- |
| O=C1CSC(c2ccc(O)cc2)N1c1ccc(Cl)cc1O (stereo unspecified) | 25 (≈ 77.7 µM) |
| Cc1ncsc1C1SCC(=O)N1c1ccc(Cl)cc1O (stereo unspecified) | 55 (≈ 168 µM) |
| N#Cc1ccc(C2SCC(=O)N2c2ccc(Cl)cc2O)cc1 (stereo unspecified) | 140 (≈ 423 µM) |

The molecules below were run on Cryptococcus neoformans (assay: Antimicrobial activity against Cryptococcus neoformans NCIM-3378 after 20 hrs by two fold serial macrodilution technique). Details: NCIM-3378, 20 h.
Type: functional

| MIC [µg/mL] | Structure (SMILES) |
| --- | --- |
| 60 (≈ 186 µM) | O=C1CSC(c2ccc(O)cc2)N1c1ccc(Cl)cc1O (stereo unspecified) |
| 55 (≈ 168 µM) | Cc1ncsc1C1SCC(=O)N1c1ccc(Cl)cc1O (stereo unspecified) |
| 85 (≈ 257 µM) | N#Cc1ccc(C2SCC(=O)N2c2ccc(Cl)cc2O)cc1 (stereo unspecified) |

The molecules below were run on Salmonella typhimurium (assay: Bactericidal activity against […] after 72 hrs by two fold serial macrodilution technique). Details: Salmonella enterica.
Type: functional, Salmonella enterica subsp. enterica serovar Typhimurium
Procedure, shortened: as §1

| Structure (SMILES) | MBC [µg/mL] |
| --- | --- |
| O=C1CSC(c2ccc(O)cc2)N1c1ccc(Cl)cc1O (stereo unspecified) | 45 (≈ 140 µM) |
| Cc1ncsc1C1SCC(=O)N1c1ccc(Cl)cc1O (stereo unspecified) | 40 (≈ 122 µM) |
| N#Cc1ccc(C2SCC(=O)N2c2ccc(Cl)cc2O)cc1 (stereo unspecified) | 115 (≈ 348 µM) |

These molecules were tested on Candida albicans (assay: Fungicidal activity against Candida albicans NCIM-3471 after 48 to 72 hrs by two fold serial macrodilution technique). Details: not given.
Type: functional
Procedure, shortened: as §1

| Structure (SMILES) | MFC [µg/mL] |
| --- | --- |
| O=C1CSC(c2ccc(O)cc2)N1c1ccc(Cl)cc1O (stereo unspecified) | 40 (≈ 124 µM) |
| Cc1ncsc1C1SCC(=O)N1c1ccc(Cl)cc1O (stereo unspecified) | 45 (≈ 138 µM) |
| N#Cc1ccc(C2SCC(=O)N2c2ccc(Cl)cc2O)cc1 (stereo unspecified) | 140 (≈ 423 µM) |

These molecules were tested on Escherichia coli (assay: Bactericidal activity against Escherichia coli NCIM-2256 after 72 hrs by two fold serial macrodilution technique). Details: NCIM-2256, 72 h.
Type: functional
Procedure, shortened: as §1

| Structure (SMILES) | MBC [µg/mL] |
| --- | --- |
| O=C1CSC(c2ccc(O)cc2)N1c1ccc(Cl)cc1O (stereo unspecified) | 35 (≈ 109 µM) |
| Cc1ncsc1C1SCC(=O)N1c1ccc(Cl)cc1O (stereo unspecified) | 20 (≈ 61.2 µM) |
| N#Cc1ccc(C2SCC(=O)N2c2ccc(Cl)cc2O)cc1 (stereo unspecified) | 120 (≈ 363 µM) |

Each molecule was assayed on Salmonella typhimurium (assay: Antimicrobial activity against […] after 20 hrs by two fold serial macrodilution technique). Details: Salmonella enterica.
Type: functional, Salmonella enterica subsp. enterica serovar Typhimurium
Procedure, shortened: as §3

| MIC [µg/mL] | Structure (SMILES) |
| --- | --- |
| 25 (≈ 77.7 µM) | O=C1CSC(c2ccc(O)cc2)N1c1ccc(Cl)cc1O (stereo unspecified) |
| 20 (≈ 61.2 µM) | Cc1ncsc1C1SCC(=O)N1c1ccc(Cl)cc1O (stereo unspecified) |
| 55 (≈ 166 µM) | N#Cc1ccc(C2SCC(=O)N2c2ccc(Cl)cc2O)cc1 (stereo unspecified) |

What follows are molecules tested on Bacillus subtilis (assay: Antimicrobial activity against Bacillus subtilis NCIM-2063 after 20 hrs by two fold serial macrodilution technique). Details: NCIM-2063, 20 h.
Type: functional
Procedure, shortened: as §3

| MIC [µg/mL] | Structure (SMILES) |
| --- | --- |
| 15 (≈ 46.6 µM) | O=C1CSC(c2ccc(O)cc2)N1c1ccc(Cl)cc1O (stereo unspecified) |
| 30 (≈ 91.8 µM) | Cc1ncsc1C1SCC(=O)N1c1ccc(Cl)cc1O (stereo unspecified) |
| 100 (≈ 302 µM) | N#Cc1ccc(C2SCC(=O)N2c2ccc(Cl)cc2O)cc1 (stereo unspecified) |

What follows are molecules tested on Staphylococcus aureus (assay: Bactericidal activity against Staphylococcus aureus NCIM-2901 after 72 hrs by two fold serial macrodilution technique). Details: NCIM-2901, 72 h.
Type: functional
Procedure, shortened: as §1

| Structure (SMILES) | MBC [µg/mL] |
| --- | --- |
| O=C1CSC(c2ccc(O)cc2)N1c1ccc(Cl)cc1O (stereo unspecified) | 20 (≈ 62.2 µM) |
| Cc1ncsc1C1SCC(=O)N1c1ccc(Cl)cc1O (stereo unspecified) | 20 (≈ 61.2 µM) |
| N#Cc1ccc(C2SCC(=O)N2c2ccc(Cl)cc2O)cc1 (stereo unspecified) | 145 (≈ 438 µM) |
